Data set [1] is described as follows: Mouse brain homogenate binding. Type of data set: in vitro ADME.
Another data set has as its target T1, cyno M4 (Macaca fascicularis, UniProt G7PQB4).
T1 sequence (G7PQB4 1-479): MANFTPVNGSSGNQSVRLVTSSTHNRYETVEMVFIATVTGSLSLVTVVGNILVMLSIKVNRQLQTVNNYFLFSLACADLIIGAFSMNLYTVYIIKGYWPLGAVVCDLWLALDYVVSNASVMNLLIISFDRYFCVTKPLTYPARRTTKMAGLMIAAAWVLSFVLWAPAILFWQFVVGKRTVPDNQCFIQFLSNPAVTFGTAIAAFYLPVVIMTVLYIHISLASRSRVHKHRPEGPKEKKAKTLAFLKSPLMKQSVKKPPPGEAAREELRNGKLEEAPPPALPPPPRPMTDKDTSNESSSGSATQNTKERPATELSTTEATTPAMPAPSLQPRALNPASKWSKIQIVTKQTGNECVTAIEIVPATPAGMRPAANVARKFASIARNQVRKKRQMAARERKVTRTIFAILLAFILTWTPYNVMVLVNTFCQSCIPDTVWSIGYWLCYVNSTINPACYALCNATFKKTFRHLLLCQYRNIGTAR
The data set is described as follows: Calcium mobilization, potentiation of ACh EC20. Format: cell-based, cynomolgus monkey. The note with it: maximum response as % of the Emax of ACh. The essentials:
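Receptor-expressing cells were plated at 15000 cells/well in DMEM with 10% dialyzed FBS, 20 mM HEPES and 1 mM pyruvate, and grown overnight at 37 °C/5% CO2. Test compound was added, then ACh at EC20 140 s later and at EC80 120 s later. Responses were normalized to 10 μM ACh maximum; ≥3 independent experiments.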

The nature of data set [2]: Pharmacokinetic and brain distribution studies in mice. The note with it: for AUC(0-t) / Cmax / Tmax: male, C57BL/6, mouse, in vivo.
The next data set addresses T2, rat M4 receptor (Rattus norvegicus, UniProt P08485).
T2 sequence (P08485 1-478): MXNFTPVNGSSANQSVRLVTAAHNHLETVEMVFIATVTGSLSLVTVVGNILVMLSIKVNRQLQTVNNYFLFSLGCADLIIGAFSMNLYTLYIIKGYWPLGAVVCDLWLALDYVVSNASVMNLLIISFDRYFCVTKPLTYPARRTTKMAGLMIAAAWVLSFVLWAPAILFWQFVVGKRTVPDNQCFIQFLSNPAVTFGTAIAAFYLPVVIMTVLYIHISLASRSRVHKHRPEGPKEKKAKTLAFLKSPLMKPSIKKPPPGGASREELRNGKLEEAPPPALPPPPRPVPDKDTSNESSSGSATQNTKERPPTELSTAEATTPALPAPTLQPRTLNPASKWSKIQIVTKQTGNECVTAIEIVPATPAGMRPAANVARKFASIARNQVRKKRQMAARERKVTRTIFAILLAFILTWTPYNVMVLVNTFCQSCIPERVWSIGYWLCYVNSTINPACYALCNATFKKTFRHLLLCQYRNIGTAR
Format: cell-based. The note with it: maximum response as % of the Emax of ACh.

For data set [3], the system named is 57 GPCRs, ion channels, and transporters. The data set is described as follows: Ricerca lead profiling screen, radioligand binding panel. The note with it: 10 μM.
Data set [4] concerns the target T3, guinea pig adenosine transporter (Cavia porcellus, UniProt H0V4R7).
T3 sequence (H0V4R7 1-461): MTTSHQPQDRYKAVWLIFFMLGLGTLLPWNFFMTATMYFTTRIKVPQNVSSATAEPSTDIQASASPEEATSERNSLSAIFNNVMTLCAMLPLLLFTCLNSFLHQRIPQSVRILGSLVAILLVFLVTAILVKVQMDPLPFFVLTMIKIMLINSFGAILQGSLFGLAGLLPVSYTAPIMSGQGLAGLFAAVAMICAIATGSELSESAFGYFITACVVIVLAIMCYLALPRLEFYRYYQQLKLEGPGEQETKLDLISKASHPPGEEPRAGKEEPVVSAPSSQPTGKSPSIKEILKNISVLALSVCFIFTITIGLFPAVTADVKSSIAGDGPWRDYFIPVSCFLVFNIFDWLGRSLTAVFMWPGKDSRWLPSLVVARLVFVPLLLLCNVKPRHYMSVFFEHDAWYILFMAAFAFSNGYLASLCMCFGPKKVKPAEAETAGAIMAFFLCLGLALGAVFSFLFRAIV
The data set is described as follows: Cerep panel, displacement of [3H]NTBI binding.

The next data set has as its system rat M1 receptor. The data set is described as follows: Calcium mobilization, selectivity. Type of data set: cell-based. The essentials:
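Cells were seeded at 15000/well in DMEM with 10% dialyzed FBS, 20 mM HEPES and 1 mM pyruvate, then cultured overnight at 37 °C/5% CO2. M2 and M4 lines were cotransfected with Gqi5. Cells were loaded with 1 μM Fluo-4AM (HBSS, 20 mM HEPES, 2.5 mM probenecid, pH 7.4) for 50 min at 37 °C. ACh was added 140 s after test compound. Calcium signal was expressed as % of the 10 μM ACh maximum.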

Data set [5] deals with wild-type mice. The experiment in a line: Modified Irwin neurological test battery. The note with it: 10–30 mg/kg. Type of data set: in vivo, mouse.
The target in data set [6] is T4, human adenosine transporter (Homo sapiens, UniProt Q99808).
T4 sequence (Q99808 1-456): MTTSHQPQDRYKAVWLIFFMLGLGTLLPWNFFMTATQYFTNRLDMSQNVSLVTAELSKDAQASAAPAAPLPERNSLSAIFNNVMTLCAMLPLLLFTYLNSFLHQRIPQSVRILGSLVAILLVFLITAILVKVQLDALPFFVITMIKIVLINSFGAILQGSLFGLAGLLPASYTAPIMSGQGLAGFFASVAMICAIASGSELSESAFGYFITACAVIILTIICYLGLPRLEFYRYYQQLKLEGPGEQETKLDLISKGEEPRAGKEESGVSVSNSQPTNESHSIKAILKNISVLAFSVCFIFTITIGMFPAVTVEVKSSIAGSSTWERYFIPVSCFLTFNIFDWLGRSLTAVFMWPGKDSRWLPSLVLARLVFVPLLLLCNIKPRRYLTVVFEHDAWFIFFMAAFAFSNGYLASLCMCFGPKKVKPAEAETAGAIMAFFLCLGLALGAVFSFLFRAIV
The data set is described as follows: [3H]adenosine uptake functional assay. Format: cell-based.

Data set [7] relates to wild-type mice. The experiment in a line: Rotarod. Type of data set: in vivo, mouse. Particulars: 3–30 mg/kg IP, rotarod 20 rpm. The essentials:
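Mice received vehicle (10% Tween 80 in sterile water IP) or test compound (3–30 mg/kg IP). Sixty minutes later they were placed on the rotarod and latency to fall was measured. One-way ANOVA with Dunnett's test.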

The text below walks through data of paper PMC4324418 (ACS Chemical Neuroscience, 2014).

In [1], `Cc1nnc2sc(C(=O)NCc3ccc(S(=O)(=O)C(F)(F)F)cc3)c(N)c2c1C` [VU0467154, 5-amino-3,4-dimethyl-N-(4-((trifluoromethyl)sulfonyl)benzyl)thieno[2,3-c]pyridazine-6-carboxamide] displayed a free fraction (fraction unbound) of 0.014. Also, the “%AChmax” value at cyno M4 is reported as 57%; on rat M4 receptor it was 68%. The AUC(0-t) was 9.2 µM·h in data set [2] (ip, 3 mg/kg); 39 µM·h in [2] (ip, 10 mg/kg); 46 µM·h in data set [2] (po, 10 mg/kg); 66 µM·h in data set [2] (po, 30 mg/kg). Besides, the maximum concentration (Cmax) in data set [2] (ip, 3 mg/kg) turned out to be 2 µM; in data set [2] (ip, 10 mg/kg), 5.6 µM; in [2] (po, 10 mg/kg), 7.6 µM; in data set [2] (po, 30 mg/kg), 11 µM. The time of peak concentration (Tmax) is 1 h in data set [2] (ip, 3 mg/kg); 0.5 h in data set [2] (ip, 10 mg/kg); 0.5 h in data set [2] (ip, 30 mg/kg); 1 h in [2] (po, 10 mg/kg); 1 h in data set [2] (po, 30 mg/kg). Further, the “brain AUC0–24h” value in data set [2] (mouse, IP 3 mg/kg, brain) stood at 5.9 µM·h. Also, the figures for the “displacement of the radioligand” value in data set [3] (all targets included in this panel) and in data set [3] (majority of targets) were no more than 30% and no more than 20%, respectively. In [4], this molecule had a Ki of 0.098 µM. Also, the “potentiation of ACh response (calcium response)” value in the data set on rat M1 receptor is “lack of a calcium response”. The “autonomic and somatosensory side effects” value in the data set with wild-type mice [5] is “did not exhibit autonomic and somatosensory side effects”. The same molecule registered an IC50 in data set [6] of 0.24 µM. In addition, the latency to fall result in the data set on wild-type mice [7] is on record as “did not alter the latency to fall”.
